The source of these data is ChEMBL document CHEMBL4266037, “Discovery and Characterization of Cyclotides from Rinorea Species” (J Nat Prod, 2018).

Positions of bridges follow the written chain, without caps; N, C: chain ends. Residues, ends and D or L forms follow the SMILES beside them. A value given as a limit tells only on which side of the number the result lay.

For test [1], the system named is MM96L. The test is described as follows: Cytotoxicity against human MM96L after 24 hrs by MTT assay. Format: functional, cell-based. Summed up:
(§1)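 Cells seeded at 3 × 10^3 per well and grown 24 h at 37 °C in 5% CO2. Media: HUVEC in 10% FBS/EBM-2 with supplements; HFF-1 in 15% FBS/DMEM; HT-29 and MDA-MB-231 in 10% FBS/DMEM; MM96L in 10% FBS/RPMI with 2 mM L-glutamine and 1 mM pyruvate. Switched to serum-free medium, then paclitaxel 0.00075–10 μM for 24 or 48 h. MTT added 3 h, formazan taken up in DMSO, A600. Triplicate; IC50 from sigmoidal fit.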
In general terms: Tetrazolium assays rely on reduction of a dye to a coloured formazan, in cell work by metabolically active cells.

For test [2], the system named is HUVEC. Put plainly: Cytotoxicity against HUVEC after 24 hrs by MTT assay. In kind it is cell-based. Particulars: Homo sapiens. Summed up:
as §1

The test system of test [3] is HFF-1. Put plainly: Cytotoxicity against human HFF1 after 24 hrs by MTT assay. In kind it is cell-based. The following applies: HFF-1, 24 h. Summed up:
as §1

The subject of test [4] is HT-29. Put plainly: Cytotoxicity against human HT-29 after 24 hrs by MTT assay. The following applies: HT-29, 24 h. In kind it is functional, cell-based. Summed up:
as §1

Test [5] deals with MDA-MB-231. Put plainly: Cytotoxicity against human MDA-MB-231 after 24 hrs by MTT assay. In kind it is functional, cell-based. Particulars: MDA-MB-231, 24 h. Summed up: as §1
In test [6] the test system is Erythrocyte. The test is described as follows: Hemolytic activity against human RBC after 1 hr. In kind it is ADME, cell-based. Summed up:
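Human red blood cells exposed to test peptides at 0.003–10 μM, with melittin at 0.15–20 μM as the lysis positive control. IC50 given as mean ± SD of three biological replicates.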

Test [7] concerns HFF-1. Put plainly: Cytotoxicity against human HFF1 after 48 hrs by MTT assay. In kind it is cell-based. Particulars: HFF-1, 48 h. Summed up:
as §1

The subject of test [8] is MDA-MB-231. Put plainly: cells. The following applies: Homo sapiens, MDA-MB-231, 48 h.
For test [9], the system named is HT-29. Put plainly: Cytotoxicity against human HT-29 after 48 hrs by MTT assay. In kind it is functional, cell-based. Particulars: HT-29, 48 h. Summed up: as §1
The subject of test [10] is HUVEC. The test is described as follows: Cytotoxicity against HUVEC after 48 hrs by MTT assay. Format: cell-based. The following applies: Homo sapiens. Summed up:
as §1

For test [11], the system named is MM96L. The test is described as follows: Cytotoxicity against human MM96L after 48 hrs by MTT assay. Format: functional, cell-based. Summed up: as §1

On to `CC[C@H](C)[C@@H]1NC(=O)[C@H](Cc2ccc(O)cc2)NC(=O)[C@H](CO)NC(=O)C(N)C(=O)[C@H](CC(N)=O)NC(=O)[C@H](CCCCN)NC(=O)[C@H](CCCCN)NC(=O)[C@@H]2CSSC[C@@H]3NC(=O)[C@H](CCCCN)NC(=O)CNC(=O)[C@H](CCC(N)=O)NC(=O)[C@H](C(C)C)NC(=O)[C@@H]4CSSC[C@H](NC(=O)[C@H]([C@@H](C)O)NC(=O)[C@H](CSSC[C@H](NC1=O)C(=O)NCC(=O)N[C@@H](CCC(=O)O)C(=O)N[C@@H]([C@@H](C)O)C(=O)N4)NC(=O)CNC(=O)[C@@H]1CCCN1C(=O)[C@H]([C@@H](C)O)NC(=O)[C@H](Cc1ccc(O)cc1)NC3=O)C(=O)N[C@@H](CO)C(=O)N[C@@H](Cc1c[nH]c3ccccc13)C(=O)N1CCC[C@H]1C(=O)N[C@@H]([C@@H](C)CC)C(=O)N2` (stereo partly drawn), for which the IC50 (usually the concentration that inhibits the measured activity by half) was 1300 nM in test [1]; 1600 nM in test [2]; 2100 nM in test [3]; 5900 nM in [4]; 950 nM in [5]; more than 10000 nM in test [6].
Take `CC[C@H](C)[C@@H]1NC(=O)[C@H](C)NC(=O)[C@H](CO)NC(=O)[C@H](CO)NC(=O)[C@H]([C@@H](C)CC)NC(=O)[C@@H]2CSSC[C@@H]3NC(=O)[C@H](C(C)C)NC(=O)[C@H](CCCCN)NC(=O)[C@H](CO)NC(=O)[C@H](CCCCN)NC(=O)[C@@H]4CSSC[C@H](NC(=O)[C@H](CO)NC(=O)[C@H](CCC(=O)O)NC(=O)CNC(=O)[C@H](CSSC[C@H](NC(=O)CNC1=O)C(=O)N[C@@H](CO)C(=O)N4)NC(=O)[C@@H]1CCCN1C(=O)[C@H]([C@@H](C)CC)NC(=O)CNC(=O)[C@H](CC(N)=O)NC(=O)[C@H](CCCNC(=N)N)NC(=O)[C@H](Cc1ccc(O)cc1)NC3=O)C(=O)N[C@@H](C(C)C)C(=O)N[C@@H](Cc1c[nH]c3ccccc13)C(=O)N[C@@H]([C@@H](C)CC)C(=O)N1CCC[C@H]1C(=O)N2` (cyclo(AIGCSCKSKVCYRNGIPCGESCVWIPCISS); disulfide 4-18, 6-22, 11-27): the IC50 in test [1] was 650 nM; in test [2] it was 350 nM; in test [3], 1300 nM; in test [4], 870 nM; in test [5], 1500 nM; in [6] it was 36000 nM.
Consider `CC[C@H](C)[C@@H]1NC(=O)[C@@H]2CCCN2C(=O)[C@H](CC(C)C)NC(=O)CNC(=O)[C@H](CC(N)=O)NC(=O)[C@H](CCCCN)NC(=O)[C@H](Cc2ccc(O)cc2)NC(=O)[C@@H]2CSSC[C@@H]3NC(=O)[C@H](CCCCN)NC(=O)CNC(=O)[C@H](CC(C)C)NC(=O)[C@H](CC(C)C)NC(=O)[C@@H]4CSSC[C@H](NC(=O)[C@H](CO)NC(=O)[C@H](CSSC[C@H](NC1=O)C(=O)NCC(=O)N[C@@H](CCC(=O)O)C(=O)N[C@@H]([C@@H](C)O)C(=O)N4)NC(=O)CNC(=O)[C@@H]1CCCN1C(=O)[C@H]([C@@H](C)O)NC(=O)[C@H](Cc1ccc(O)cc1)NC3=O)C(=O)N[C@@H](CCCNC(=N)N)C(=O)N[C@@H](CCCNC(=N)N)C(=O)N1CCC[C@H]1C(=O)N[C@@H](C(C)C)C(=O)N2` (cyclo(CGETCLLGKCYTPGCSCRRPVCYKNGLPI); disulfide 1-15, 5-17, 10-22), for which the IC50 in test [1] was 1100 nM; in [2], 2600 nM; in test [3], 1900 nM; in test [5], 2300 nM; in test [6], more than 10000 nM.
In the case of `CC[C@H](C)[C@@H]1NC(=O)[C@@H]2CCCN2C(=O)[C@H](CCCCN)NC(=O)CNC(=O)[C@H](CC(N)=O)NC(=O)[C@H](CCCCN)NC(=O)[C@H](Cc2ccc(O)cc2)NC(=O)[C@H](CS)NC(=O)[C@H](CC(C)C)NC(=O)[C@H](C(C)C)NC(=O)[C@H](CCCNC(=N)N)NC(=O)[C@H](CCCCN)NC(=O)CNC(=O)[C@@H]2CSSC[C@@H]3NC(=O)[C@H]([C@@H](C)O)NC(=O)[C@H](CCC(=O)O)NC(=O)CNC(=O)[C@H](CSSC[C@H](NC(=O)CNC(=O)[C@@H]4CCCN4C(=O)[C@H]([C@@H](C)O)NC(=O)[C@H](Cc4ccc(O)cc4)NC(=O)[C@H](CS)NC(=O)[C@H](CCCCN)NC(=O)CNC(=O)[C@H](CC(C)C)NC(=O)[C@H](CC(C)C)NC3=O)C(=O)N[C@@H]([C@@H](C)O)C(=O)N2)NC1=O` (cyclo(CGETCLLGKCYTPGCTCGKRVLCYKNGKPI); disulfide 1-15, 5-17), the IC50 in test [1] was 930 nM; in [2] it was 2800 nM; in [3], 1700 nM; in test [5], 4400 nM.
Consider `CC[C@H](C)[C@@H]1NC(=O)[C@@H]2CCCN2C(=O)[C@H](CC(C)C)NC(=O)CNC(=O)[C@H](CC(N)=O)NC(=O)[C@H](CCCCN)NC(=O)[C@H](Cc2ccc(O)cc2)NC(=O)[C@@H]2CSSC[C@@H]3NC(=O)[C@H](CCCCN)NC(=O)CNC(=O)[C@H](Cc4ccccc4)NC(=O)[C@H](C(C)C)NC(=O)[C@@H]4CSSC[C@H](NC(=O)[C@H](CO)NC(=O)[C@H](CSSC[C@H](NC1=O)C(=O)NCC(=O)N[C@@H](CCC(=O)O)C(=O)N[C@@H]([C@@H](C)O)C(=O)N4)NC(=O)CNC(=O)[C@@H]1CCCN1C(=O)[C@H]([C@@H](C)O)NC(=O)[C@H](CC(N)=O)NC3=O)C(=O)N[C@@H](CCCNC(=N)N)C(=O)N[C@@H](CCCNC(=N)N)C(=O)N1CCC[C@H]1C(=O)N[C@@H]([C@@H](C)CC)C(=O)N2` (cyclo(CGETCVFGKCNTPGCSCRRPICYKNGLPI); disulfide 1-15, 5-17, 10-22), for which the IC50 in test [1] was more than 3000 nM; in test [2], more than 3000 nM; in test [3], more than 3000 nM; in test [4], more than 10000 nM; in test [5], more than 10000 nM; in [6], more than 10000 nM.
For `CC[C@H](C)[C@H](NC(=O)CN)C(=O)NCC(=O)N[C@@H](C)C(=O)N[C@H](C(=O)N[C@@H](CC(C)C)C(=O)N[C@@H](CCCCN)C(=O)N[C@H](C(=O)N[C@@H](CC(C)C)C(=O)N[C@H](C(=O)N[C@H](C(=O)NCC(=O)N[C@@H](CC(C)C)C(=O)N1CCC[C@H]1C(=O)N[C@@H](C)C(=O)N[C@@H](CC(C)C)C(=O)N[C@H](C(=O)N[C@@H](CO)C(=O)N[C@@H](Cc1c[nH]c2ccccc12)C(=O)N[C@H](C(=O)N[C@@H](CCCCN)C(=O)N[C@@H](CCCNC(=N)N)C(=O)N[C@@H](CCCCN)C(=O)N[C@@H](CCCNC(=N)N)C(=O)N[C@@H](CCC(N)=O)C(=O)N[C@@H](CCC(N)=O)C(N)=O)[C@@H](C)CC)[C@@H](C)CC)[C@@H](C)O)[C@@H](C)O)C(C)C)C(C)C` [MELITTIN], 960 nM corresponded to half-maximal inhibition in test [6] (IC50). That is a sub-micromolar value.
Regarding `CC(=O)O[C@H]1C(=O)[C@@]2(C)[C@H]([C@H](OC(=O)c3ccccc3)[C@]3(O)C[C@H](OC(=O)[C@H](O)[C@@H](NC(=O)c4ccccc4)c4ccccc4)C(C)=C1C3(C)C)[C@]1(OC(C)=O)CO[C@@H]1C[C@@H]2O` [PACLITAXEL], the IC50 in test [7] was more than 10000 nM; in test [1], more than 10000 nM; in test [8] it was 1 nM; in [2], more than 10000 nM; in test [9], 10 nM; in test [3] it was more than 10000 nM. Further, the IC50 in test [10] is more than 10000 nM; in [4], 70 nM; in test [5] it was 200 nM; in test [11], more than 10000 nM.
